Reference: ChEMBL document CHEMBL2407025, “Antiplasmodial and cytotoxic flavans and diarylpropanes from the stems of Combretum griffithii” (J Nat Prod, 2013)
Activity calls are given as the source filed them. No cut-off for these calls is given here.

Columns and labels:
[1] = test system: Mycobacterium tuberculosis; test: Antimycobacterial activity against Mycobacterium tuberculosis H37Ra at 50 ug/ml by MABA; assay type: functional, organism-based
Method in brief: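 M. tuberculosis H37Ra was tested in vitro by microplate Alamar Blue assay (MABA). 50 μg/mL was the highest test concentration. Isoniazid was run as the reference standard.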

KB = test: Cytotoxicity against human KB cells by colorimetric method; assay type: functional, cell-based
Method in brief: (§1)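 Human epidermoid carcinoma KB, breast cancer MCF7 and small cell lung cancer NCI-H187 lines assayed by the Skehan colorimetric method. Test samples at a maximum final concentration of 50 μg/mL. Doxorubicin served as reference. Values are reported as IC50.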

NCI-H187 = test: Cytotoxicity against human NCI-H187 cells by colorimetric method; assay type: functional, cell-based; method in brief: as §1
Plasmodium falciparum [2] = test: Antimalarial activity against Plasmodium falciparum K1 assessed as reduction in parasite growth measuring [3H]-hypoxanthine uptake by microculture radioisotope technique; assay type: functional, organism-based
Method in brief: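 P. falciparum K1 (multidrug-resistant) cultured in vitro by Trager–Jensen method. Growth inhibition read as [3H]-hypoxanthine uptake in a microculture radioisotope assay (Desjardins method). Samples tested up to a maximum final concentration of 10 μg/mL. IC50 taken as the concentration giving 50% reduction in parasite growth. Dihydroartemisinin served as reference.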

MCF7 = test: Cytotoxicity against human MCF7 cells by colorimetric method; assay type: functional, cell-based; method in brief: as §1
Plasmodium falciparum [3] = test: Antimalarial activity against Plasmodium falciparum K1 assessed as reduction in parasite growth measuring [3H]-hypoxanthine uptake at 10 ug/ml by microculture radioisotope technique; assay type: functional, organism-based
[4] = Homo sapiens, MCF7, read-out: IC50

| SMILES | Activity [1] | IC50 (KB) [µM] | IC50 (NCI-H187) [µM] | IC50 (Plasmodium falciparum [2]) [µM] | IC50 (MCF7; [4]) [µM] | Activity (Plasmodium falciparum [3]) | IC50 (MCF7; mcf7) |
| --- | --- | --- | --- | --- | --- | --- | --- |
| COc1cc(OC)c2c(c1)O[C@H](c1ccc(O)c(O)c1)CC2 [(2S)-3',4'-DIHYDROXY-5,7-DIMETHOXYFLAVAN] | inactive | 31.8 | 10.4 | 9.66 | 49.1 | – | – |
| COc1cc(CCCc2c(OC)cc(O)cc2OC)ccc1O | inactive | 49.3 | 96 | – | 64.2 | inactive | – |
| COc1cc2c(cc1O)CC[C@@H](c1ccc(O)c(O)c1)O2 | inactive | 24.6 | 72 | 13 | 110 | – | – |
| C[C@H]1[C@@H](O)O[C@@H]2O[C@@]3(C)CC[C@H]4[C@H](C)CC[C@@H]1[C@@]24OO3 [ARTENIMOL] | – | – | – | 0.00142 | – | – | – |
| COc1cc([C@@H]2CCc3cc(OC)c(OC)cc3O2)ccc1O [(2S)-4'-HYDROXY-6,7,3'-TRIMETHOXYFLAVAN] | inactive | 106 | 125 | – | – | inactive | Not Active |
| COc1cc2c(cc1OC)O[C@H](c1ccc(O)c(O)c1)CC2 [(2S)-3',4'-DIHYDROXY-6,7-DIMETHOXYFLAVAN] | inactive | 43.1 | 51.4 | 15.7 | 75 | – | – |
| COc1cc(CCCc2cc(O)c(OC)cc2OC)ccc1O | inactive | 24.6 | 34.6 | – | 23.1 | inactive | – |
| COc1cc(CCCc2cc(OC)c(O)c(OC)c2)ccc1O | inactive | 46 | 42.1 | 14.5 | 72 | – | – |
| COc1cccc2c1C(=O)c1c(O)c3c(c(O)c1C2=O)C[C@@](O)(C(=O)CO)C[C@@H]3O[C@H]1C[C@H](N)[C@H](O)[C@H](C)O1 [DOXORUBICIN] | – | 0.38 | 0.12 | – | – | – | – |
| COc1ccc2c(c1)O[C@H](c1ccc(O)c(OC)c1)CC2 [(2S)-4'-HYDROXY-7,3'-DIMETHOXYFLAVAN] | inactive | 97.9 | 60.2 | – | 88.4 | inactive | – |
| COc1cc([C@@H]2CCc3cc(O)c(OC)cc3O2)ccc1O | inactive | 69 | 76.5 | – | 90.1 | inactive | – |
